In data set [1] the target is T1, Signal transducer and activator of transcription 3 (Mus musculus, UniProt P42227). Kind of data set: Inhibition of STAT3 in mouse NIH3T3/vSrc nuclear extract assessed as disruption of the Stat3-DNA complex pre-incubated for 30 mins by EMSA analysis. The method in brief: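 NIH3T3/vSrc nuclear extracts were pre-incubated with a range of compound concentrations for 30 min at room temperature. They were then incubated with 32P-labelled hSIE probe (c-fos m67 variant) for 30 min at 30 °C and resolved by EMSA. Stat3 DNA-binding bands were quantified as percent of control, and IC50 was derived from those plots.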
T1 sequence (P42227 whole entry): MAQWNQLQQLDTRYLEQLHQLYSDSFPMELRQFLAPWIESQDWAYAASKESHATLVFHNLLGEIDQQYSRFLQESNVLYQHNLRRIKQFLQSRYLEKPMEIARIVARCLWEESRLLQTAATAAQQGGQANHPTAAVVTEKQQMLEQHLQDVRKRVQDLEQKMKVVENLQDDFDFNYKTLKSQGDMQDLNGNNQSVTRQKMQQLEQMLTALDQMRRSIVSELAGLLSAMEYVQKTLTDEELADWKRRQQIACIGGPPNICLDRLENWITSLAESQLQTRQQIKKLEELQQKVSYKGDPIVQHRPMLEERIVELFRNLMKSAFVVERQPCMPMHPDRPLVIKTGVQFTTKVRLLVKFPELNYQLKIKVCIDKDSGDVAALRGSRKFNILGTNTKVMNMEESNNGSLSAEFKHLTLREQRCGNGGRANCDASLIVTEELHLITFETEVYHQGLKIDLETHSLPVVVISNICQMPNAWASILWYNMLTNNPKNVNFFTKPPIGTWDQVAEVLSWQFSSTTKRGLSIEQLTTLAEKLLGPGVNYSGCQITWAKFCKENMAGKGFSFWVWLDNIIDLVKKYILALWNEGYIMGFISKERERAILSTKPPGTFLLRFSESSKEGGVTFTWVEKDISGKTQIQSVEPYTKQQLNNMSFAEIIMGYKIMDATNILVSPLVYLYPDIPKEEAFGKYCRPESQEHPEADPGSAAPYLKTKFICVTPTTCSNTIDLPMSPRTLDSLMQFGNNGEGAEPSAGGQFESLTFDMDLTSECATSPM
A general note: In EMSA bound probe runs differently from free probe, usually more slowly.

A short description of data set [2]: Cytotoxicity against human JJN-3 cells after 72 hrs by MTS assay. Format: functional, cell-based. Conditions: JJN-3, 72 h. (Tetrazolium assays rely on reduction of a dye to a coloured formazan, in cell work by metabolically active cells.)
A short description of data set [3]: Solubility of the compound in water. Format: physicochemical. Conditions: buffer.
Data set [4] addresses T2, Signal transducer and activator of transcription 3 (Homo sapiens, UniProt P40763). Particulars: MDA-MB-468, 20 uM.
Data set [5] concerns the target T2, Signal transducer and activator of transcription 3. Particulars: JJN-3, 20 uM.
For data set [6] the target is unchanged. Conditions: MDA-MB-468, 20 uM. This is another data set of the same source.
Data set [7] shares this target. Conditions: MDA-MB-468, 20 uM. The source holds these as a separate data set.
Data set [8] shares this target. Particulars: MDA-MB-468, 20 uM. This is another data set of the same source.
For data set [9] the target is unchanged. Conditions: JJN3, 20 uM.
Data set [10] shares this target. Particulars: JJN3, 20 uM. This is another data set of the same source.
Data set [11] has the same target. Particulars: JJN3, 20 uM. This is another data set of the same source.
For data set [12] the target is unchanged. Kind of data set: Inhibition of STAT3 phosphorylation in human MDA468 cells at 100 uM after 24 hrs by Western blotting. Format: cell-based. Conditions: MDA-MB-468. The method in brief:
(§1)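 Intact MDA-468 or JJN3 cells were treated for 24 h, with DMSO as the untreated control. Cells were lysed in Tris-HCl/EDTA/1% NP-40/150 mM NaCl for 30 min on ice, freeze-thawed once at −80 °C and centrifuged at 12000g for 15 min. Whole-cell lysates were run on 6.5–15% SDS-PAGE and immunoblotted for pY705Stat3 and total Stat3.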

Data set [13] has the same target. Description: Inhibition of STAT3 phosphorylation in human JJN-3 cells at 100 uM after 24 hrs by Western blotting. Type of data set: cell-based. The method in brief:
as §1
On the technique in general: A western blot detects proteins with antibodies after separation by electrophoresis.

Data set [14] has as its target T1, Signal transducer and activator of transcription 3. Kind of data set: Inhibition of mouse STAT3 SH2 domain using fluorescent probe 5-carboxyfluorescein-GpYLPQTV-NH2 after 30 mins by fluorescence polarisation assay.
A short description of data set [15]: Inhibition of mouse STAT5 using fluorescent probe 5-carboxyfluorescein-GpYLPQTV-NH2 after 30 mins by fluorescence polarisation assay.
The target in data set [16] is T3, Signal transducer and activator of transcription 1 (Mus musculus, UniProt P42225).
T3 sequence (P42225 whole entry): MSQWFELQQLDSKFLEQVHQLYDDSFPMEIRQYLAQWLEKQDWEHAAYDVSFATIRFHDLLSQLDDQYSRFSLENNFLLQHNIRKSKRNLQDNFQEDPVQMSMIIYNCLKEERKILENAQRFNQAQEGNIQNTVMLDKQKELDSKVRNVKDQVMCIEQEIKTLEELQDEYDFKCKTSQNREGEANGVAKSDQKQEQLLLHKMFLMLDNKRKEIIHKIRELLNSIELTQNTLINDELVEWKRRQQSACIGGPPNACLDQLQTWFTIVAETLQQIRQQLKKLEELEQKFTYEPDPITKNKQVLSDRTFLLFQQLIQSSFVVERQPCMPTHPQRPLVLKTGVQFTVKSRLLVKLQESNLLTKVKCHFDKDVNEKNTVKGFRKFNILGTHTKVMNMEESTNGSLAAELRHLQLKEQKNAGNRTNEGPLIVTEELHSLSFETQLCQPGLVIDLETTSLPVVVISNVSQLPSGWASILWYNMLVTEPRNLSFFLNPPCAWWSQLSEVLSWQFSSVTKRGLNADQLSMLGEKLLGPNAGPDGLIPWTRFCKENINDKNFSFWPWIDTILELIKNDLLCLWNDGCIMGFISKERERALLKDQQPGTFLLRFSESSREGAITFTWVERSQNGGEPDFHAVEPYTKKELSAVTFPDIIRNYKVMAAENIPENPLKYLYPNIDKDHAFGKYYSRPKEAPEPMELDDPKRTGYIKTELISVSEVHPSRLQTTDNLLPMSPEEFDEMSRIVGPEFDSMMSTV
Kind of data set: Inhibition of mouse STAT1 using fluorescent probe 5-carboxyfluorescein-GpYLPQTV-NH2 after 30 mins by fluorescence polarisation assay.

Data set [17] is described as follows: Cytotoxicity against human MDA468 cells after 72 hrs by MTS assay. Format: functional, cell-based. Particulars: MDA-MB-468, 72 h.
Data set [18] concerns DU-145. Description: Cytotoxicity against human DU145 cells after 72 hrs by MTS assay. Conditions: DU-145, 72 h. Type of data set: functional, cell-based.
A short description of data set [19]: Lipophilicity, log P of the compound. Particulars: octanol/water. Format: physicochemical.
For data set [20], the target named is T2, Signal transducer and activator of transcription 3. Kind of data set: Inhibition of STAT3 using fluorescent probe 5-carboxyfluorescein-GpYLPQTV-NH2 after 15 mins by fluorescence polarisation assay.

Structures are written as SMILES. Active and inactive are the calls of the source. The calls are words filed in the database; no cut-off is given here.

T2 sequence (P40763 whole entry): as the sequence (P42227 whole entry) above, with D760E counted along it

As for `COc1ccc(S(=O)(=O)N(C)CC(=O)N(Cc2ccc(C3CCCCC3)cc2)c2ccc(C(=O)O)c(O)c2)cc1`, the IC50 (usually the point on the concentration scale where inhibition reaches its midpoint) in [1] stood at 67.4 µM.
For the compound `CN(CC(=O)N(Cc1ccc(C2CCCCC2)cc1)c1ccc(C(=O)O)c(O)c1)S(=O)(=O)c1c(F)c(F)c(F)c(F)c1F`, in data set [2], the response was half-maximal at 16.7 µM (EC50). In addition, the solubility entry in data set [3] was “soluble”. Besides, the inhibition entry in data set [4], in [5], in [6], in [7], in data set [8] and in [9] was “Active” in each case. Moreover, the inhibition result in data set [10] and in data set [11] was “Active” each time.
For `Cc1ccc(S(=O)(=O)N(C)CC(=O)N(Cc2ccc(C3CCCCC3)cc2)c2ccc(C(=O)O)c(O)c2)cc1`, the inhibition entry in data set [12] and in data set [13] was “Active” in each case. Also, the Ki – broadly, a dissociation constant, usually derived from enzyme kinetics or from competition with a known ligand – is 15 µM in data set [14], more than 25 µM in data set [15] and more than 25 µM in data set [16].
For `CN(CC(=O)N(Cc1ccc(C2CCCCC2)cc1)c1ccc(C(=O)O)c(O)c1)S(=O)(=O)c1cccc2ccccc12`, the results for the EC50 in [17], in data set [18] and in data set [2] were 46.5 µM, 74.5 µM and 106 µM, respectively. For the same compound, in [19], the logP (commonly the decadic logarithm of the partition coefficient of the neutral form, usually between octanol and water) stood at 5.95. Further, the solubility result in [3] is “Insoluble”.
Take `CN(CC(=O)N(Cc1ccc(C2CCCCC2)cc1)c1ccc(C(=O)O)c(O)c1)S(=O)(=O)c1ccc(-c2ccccc2)cc1`: in data set [1], the IC50 is 65.4 µM. The same compound returned a Ki in [20] of 6.2 µM.
On to `CN(CC(=O)N(Cc1ccc(C2CCCCC2)cc1)c1ccc(C(=O)O)c(O)c1)S(=O)(=O)c1cn(C)cn1`, for which the half-maximal inhibitory concentration (IC50) in data set [1] was more than 300 µM. In [20], this compound came in with a Ki of more than 100 µM.
Consider `CN(CC(=O)N(Cc1ccc(C2CCCCC2)cc1)c1ccc(C(=O)O)c(O)c1)S(=O)(=O)c1ccc(F)cc1`, for which the IC50 in data set [1] is more than 300 µM.
